Activity calls are given as the source filed them. The rule behind the calls is not given here.
The molecules below were run against Bifunctional purine biosynthesis protein ATIC (Homo sapiens, UniProt P31939) (assay: Inhibition of human AICAR Tfase).
In short: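 Human ATIC transformylase activity assay run per the cited earlier method. IC50 measured in a mix of 25 nM ATIC, 50 μM AICAR substrate and 8.5 μM 10-formyltetrahydrofolate cofactor, the cofactor made in-house by a modified literature route. Inhibition mode was also examined with 0.1 mg/mL saponin present.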

Row | SMILES | IC50 | Activity | Ki
1 | O=S(=O)(O)c1ccc(/N=N/c2ccc(/N=N/c3ccc(O)c4cccc(S(=O)(=O)O)c34)cc2)cc1 | 11.6 µM | – | –
2 | O=C(O)C1=C/C(=C/C(c2ccccc2)c2cc(C(=O)O)c(O)c3ccccc23)c2ccccc2C1=O (stereo not given) | 204 µM | – | –
3 | C[C@H](CCC(=O)O)[C@H]1CC[C@H]2[C@@H]3CC[C@@H]4C[C@@H](O)CC[C@]4(C)[C@H]3C[C@H](O)[C@]12C | – | inactive | –
4 | C[C@]12CC[C@H]3[C@@H](CCC4=CC(=O)CC[C@@]43C)[C@@H]1CC[C@@H]2C(=O)COS(=O)(=O)c1ccc(Br)cc1 | 13.9 µM | – | –
5 | NS(=O)(=O)c1cccc2cc(/N=N/c3cccc4c(S(=O)(=O)O)cccc34)ccc12 | 0.6 µM | – | 0.154 µM
6 | Cc1ccc(OS(=O)(=O)c2ccc(/N=N/c3c(C)[nH]n(-c4ccc(Cl)cc4S(=O)(=O)O)c3=O)cc2)cc1 | 3.3 µM | – | –
7 | CN1CCN(c2ccc3[nH]c(-c4ccc5[nH]c(-c6ccc(O)cc6)nc5c4)nc3c2)CC1 | – | inactive | –
8 | C[C@]12CC[C@H]3[C@@H](CCC4=CC(=O)CC[C@@H]43)[C@@H]1CCC2OC1(O)C(=O)c2ccccc2C1=O (stereo not given in full) | – | inactive | –
9 | CC(=O)Nc1ccc(S(=O)(=O)Nc2cnc3ccccc3n2)cc1 | 54.7 µM | – | –
10 | COc1ccc(C(=O)O[C@H]2CC[C@@]3(C)[C@@H]4CC[C@H]5[C@]6(O)C[C@H](O)[C@@]7(O)[C@@H](CN8C[C@@H](C)CC[C@H]8[C@@]7(C)O)[C@]6(O)C[C@@]53O[C@]24O)cc1OC [VERATRIDINE] | 231 µM | – | –
11 | Cc1ccc2nc(-c3ccc(NC(=O)c4ccc(N)cc4)c(S(=O)(=O)O)c3)sc2c1 | 16.9 µM | – | –
12 | O=S(=O)(O)c1cc(/N=[N+](\[O-])c2cc(S(=O)(=O)O)c3ccccc3c2)cc2ccccc12 | 7.8 µM | – | –
13 | CC(C)[C@H](C)/C=C/[C@@H](C)[C@H]1CC[C@H]2C3=CC=C4C[C@@H](O)CC[C@]4(C)[C@H]3CC[C@]12C | – | inactive | –
14 | O=C(O)c1cc(C(=O)C(=O)c2cc(C(=O)O)c(O)c3ccccc23)c2ccccc2c1O | 8.8 µM | – | –
15 | Nc1cccc2cc(S(=O)(=O)Nc3ccc(C(=O)O)cc3)ccc12 | 4.1 µM | – | –
16 | Cc1ccc(S(=O)(=O)Nc2cc([N+](=O)[O-])c3scnc3c2)cc1 | 36.1 µM | – | –
17 | CC(C)(O)/C=C/C(=O)[C@](C)(O)[C@H]1[C@H](O)C[C@@]2(C)[C@@H]3CC=C4[C@@H](C=C(O)C(=O)C4(C)C)[C@]3(C)C(=O)C[C@]12C | – | inactive | –
18 | CC1CCC2N(C1)CC1C3(O)CC45OC6(O)C(O)CCC4(C)C6CCC5C3(O)CC(O)C13C(C)(O)C23O (stereo not given) | – | inactive | –
19 | CC1=NN(c2cc(Cl)c(S(=O)(=O)O)cc2Cl)C(=O)C1/N=N/c1ccc(S(=O)(=O)O)cc1 (stereo not given) | 20.1 µM | – | –
20 | C[C@@H]1O[C@@H](O[C@H]2C[C@@H](O)[C@]3(CO)[C@H]4[C@H](O)C[C@]5(C)[C@@H](C6=CC(=O)OC6)CC[C@]5(O)[C@@H]4CC[C@]3(O)C2)[C@H](O)[C@H](O)[C@H]1O | – | inactive | –
21 | Cc1cc(N)ccc1/N=N/c1cc(S(=O)(=O)O)c2cccc(S(=O)(=O)O)c2c1 | 7.6 µM | – | –
22 | CC1=NN(c2ccc(S(=O)(=O)O)cc2)C(=O)C1/N=N/c1ccc(S(=O)(=O)Nc2ccccc2)c(C)c1 (stereo not given) | 11.6 µM | – | –
23 | CC(CC(=O)O)[C@H]1CC[C@@]2(C)[C@@H]3C(=O)C[C@H]4C(C)(C)[C@@H](O)CC[C@]4(C)[C@H]3C(=O)C[C@]12C (single isomer, unassigned) | – | inactive | –
24 | Cc1ccc(S(=O)(=O)N/N=C2/C=C3CC[C@H]4[C@@H]5CC[C@H]([C@H](C)CCCC(C)C)[C@@]5(C)CC[C@@H]4[C@@]3(C)CC2)cc1 | 9.6 µM | – | –

Reference: ChEMBL document CHEMBL1149296, “Virtual screening of human 5-aminoimidazole-4-carboxamide ribonucleotide transformylase against the NCI diversity set by use of AutoDock to identify novel nonfolate inhibitors” (J Med Chem, 2004)
